In the library only some 1.2% were active in any assay of this set; here they are far more common.
SR-BI uptake up = SR-BI HDL lipid transfer activation. CHO ldlA[mSR-BI] cells, DiI-HDL uptake fluorescence, 3 h; 100 = double the neutral-control signal. 0.096% of 320,000 active. activation, % at 12.5 µM;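 active = mean replicate activation of at least 60% and every replicate at or above 60%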;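 note: 0% = median plate neutral-control signal and 100% = twice that signal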
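Test system: SR-BI-overexpressing, LDLR-lacking CHO cells; Also added: labelled HDL, 10 µg/mL; Measured by: bottom-read cell fluorescence after medium removal, ex 550/em 595 nm; Timing: 3 h uptake period with compound, 37 °C; Buffer or medium: F12, 0.5% BSA, 25 mM HEPES; Doses: single compound concentration, delivered by pin transfer.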
SR-BI DiI inh = mouse SR-BI HDL lipid transfer inhibition | inhibition, % at 12.5 µM | ldlA[mSR-BI] CHO cells, DiI-HDL uptake fluorescence, 3 h | 0.96% of 320,000 active | Q61009 | AID 488896;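 active = mean replicate inhibition of at least 70% and a set share of replicates each scoring 70 or more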;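 note: 0% = median of neutral control wells and 100% = median of positive control wells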
Target sequence (Q61009 whole entry, looked up): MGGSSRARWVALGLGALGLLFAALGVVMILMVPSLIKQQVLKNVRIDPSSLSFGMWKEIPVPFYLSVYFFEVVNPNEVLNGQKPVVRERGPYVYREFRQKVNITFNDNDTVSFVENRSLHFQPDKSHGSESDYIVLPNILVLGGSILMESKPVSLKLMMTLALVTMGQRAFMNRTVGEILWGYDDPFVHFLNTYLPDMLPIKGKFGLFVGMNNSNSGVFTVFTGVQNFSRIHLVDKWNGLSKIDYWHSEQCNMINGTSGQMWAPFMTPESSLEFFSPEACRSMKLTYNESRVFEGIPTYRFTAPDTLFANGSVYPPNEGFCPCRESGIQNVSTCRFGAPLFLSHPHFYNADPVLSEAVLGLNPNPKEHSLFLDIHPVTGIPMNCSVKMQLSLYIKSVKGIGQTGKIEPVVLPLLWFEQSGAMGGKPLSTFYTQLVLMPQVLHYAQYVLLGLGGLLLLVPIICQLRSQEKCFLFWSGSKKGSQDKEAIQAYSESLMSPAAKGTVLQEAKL
CaV13 ICDI inh = Primary screen for inhibitors of IQ motif and Ca2+-dependent inactivation inhibitor domain binding in CACNA1D, Förster resonance energy transfer in living cells, …. 0.098% of 340,000 active. inhibition, % at 12.3 µM. HEK cells, CFP/YFP FRET ICDI-IQ, plate reader, 10 min; percent FRET-ratio fall versus neutral wells;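 active = mean replicate inhibition of at least 30% and at least 1% of replicates passing that level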;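 note: 0% = median of the neutral control wells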
FN deposition inh = fibronectin deposition inhibition. AH1F fibroblasts, Alexa488-fibronectin deposition fluorescence, overnight. inhibition, % at 12.6 µM. 0.086% of 350,000 active;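 active = mean inhibition across replicates of 30% or more, regardless of how many single replicates reach that level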;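 note: positive control wells lacked labelled fibronectin entirely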
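material = AH1F fibroblast monolayer depositing Alexa488-labelled fibronectin into matrix | amount = 10000 AH1F cells/well | buffer or medium = DMEM plus 2% serum, read in PBS | incubation = 1 h cell adhesion before compound, then overnight fibronectin incubation | detection = fluorescence at 485 nm excitation, 525 nm emission | evaluation = percent inhibition as loss of matrix-bound fibronectin fluorescence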
Efflux pump inh = blocks antifungal efflux pumps in multiplex yeast assay; 0.44% of 330,000 active; S. cerevisiae Candida pump triplex, Nile Red efflux; inhibition, % at 10 µM;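 active = plate passing quality check with inhibition over a set limit, or well fluorescence over plate mean plus 4 SD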;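 note: Nile Red retained in pooled yeast measured as flow cytometry median fluorescence; 0% = buffer negative control and 100% = Enniatin B positive control; higher means more Nile Red kept so more efflux inhibition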
The depositor's hits bear a star; . = no result shown; ! = not active in a repeat.

SMILES | SR-BI uptake up | SR-BI DiI inh | CaV13 ICDI inh | FN deposition inh | Efflux pump inh
Nc1ccc(Nc2nc(-c3cccs3)cs2)cc1 | -100 | 100* | -2 | -3 | 0
CC[C@H]1C/C=C\C[C@H](c2ccc(F)cc2)NC(=O)CCC(=O)N1 | . | . | . | 1 | .
Cc1c(Cl)ccc2c(C(=O)NCCN3CCCCC3)cc(-c3ccccn3)nc12 | -15 | 15 | -3 | -1 | 0
COc1ccc(NC(=O)/C(C#N)=C/c2c(C)nn(-c3ccc(F)cc3)c2Cl)cc1Cl | -71 | 71* | -6 | 4 | 0
CC(C)(C)c1ccc(-n2nc(C#N)c(Cl)cc2=O)cc1 | -15 | 15 | -4 | 30* | .
Brc1ccc2nc(-c3c[nH]c4ccccc34)cn2c1 | -84 | 84* | -3 | -3 | 0
C[C@@H]1CN([C@@H](C)CO)C(=O)c2cccc(NC(=O)Nc3cccc4ccccc34)c2O[C@@H]1CN(C)Cc1ccc(C(=O)Nc2ccccc2N)cc1 | . | . | . | -13 | .
CCCCCCCCn1c(=O)c(C(=O)OCC)c(O)c2ccccc21 | 11 | -11 | 1 | . | 0
CCCc1[nH]n(-c2ccc([N+](=O)[O-])cc2)c(=O)c1C=NCCc1c[nH]c2ccccc12 | -79 | 79* | -3 | . | 0
O=C(/C=C/c1ccc(O)cc1)c1ccc(NC2=C(N3CCCCC3)C(=O)c3ccccc3C2=O)cc1 | -90 | 90* | -8 | . | 0
C[C@@H](NC(=O)C[C@H]1C=C[C@@H](NC(=O)CN2CCOCC2)[C@H](CO)O1)c1ccccc1 | . | . | . | 5 | .
COC1(C)CC2C(CC1OC(=O)c1cc([N+](=O)[O-])cc([N+](=O)[O-])c1)C2(C)C (configuration not stated) | -67 | 93*! | -3 | -4 | 0
CCC1=C(OC(=O)N(CC)CC)N2C(=O)OC(=NCC3CC3)[C@]2(Cc2ccccc2)[C@H]2C1=CC[C@H]1C(=O)N(c3ccccc3)C(=O)[C@H]12 | 12 | -12 | -4 | 8 | 3.8*
CCSc1ccccc1C(=O)Nc1ccc([N+](=O)[O-])cc1OC | -84 | 84* | -4 | 3 | 0
COc1ccc2oc(=N)c(C(=O)Nc3ccccc3Cl)cc2c1 | -72 | 72* | -20 | -2 | 0
CC1=CC(=O)C(C(C)C)=C/C1=N/OS(=O)(=O)c1ccccc1 | -80 | 80* | 0 | 33* | 0
CCOc1ccc(NC(=O)CN(C)C(=O)c2c(C)nn(-c3ccc(F)cc3)c2Cl)cc1OCC | -83 | 83* | -6 | . | 0
COc1ccc(C(=O)Nc2ccc(NC(=O)c3ccccn3)cn2)cc1 | -60 | 60 | -7 | -2 | .
O=C(C[C@H]1CC[C@@H]2[C@H](COC[C@@H](O)CN2C(=O)Nc2ccc(Cl)c(Cl)c2)O1)NCc1ccncc1 | . | . | . | 5 | .
C/C(=N\NC(N)=S)c1ccccc1 | -86 | 86* | -4 | 3 | 0
COc1ccc(S(=O)(=O)N2CCOCC2)cc1N=Nc1sc(N)nc1-c1ccccc1 | -81 | 81* | -4 | 2 | 0
O=C1CCN(S(=O)(=O)c2ccc(Cl)cc2)N1 | 31 | -31 | -3 | -8 | 0
COC(=O)c1cc(C(=O)NCC2CCCCC2)cc([N+](=O)[O-])c1 | -26 | 26 | -3 | -1 | 0
COCCN=c1scc(-c2cccs2)n1/N=C/c1ccc(O)c(O)c1O | -69 | 69 | -7 | 7 | 0
COc1ccc(S(=O)(=O)N2CCC(C(=O)NC3CCCC3)CC2)cc1OC | -6 | 6 | -1 | 12 | 0
SMILES | SR-BI uptake up | SR-BI DiI inh | CaV13 ICDI inh | FN deposition inh | Efflux pump inh
COc1ccc(NC(=O)Nc2ccc3c(c2)C(=O)N([C@@H](C)CO)C[C@@H](C)[C@H](CN(C)S(=O)(=O)c2ccccc2)OCCCC[C@@H](C)O3)cc1 | . | . | . | -7 | .
COc1cc2c(cc1NC(=S)Nc1cccc(C)c1)oc1ccccc12 | -50 | 50 | -3 | -10 | 0
CC[n+]1c(/C=C/N(C)c2ccccc2)n(-c2ccccc2)c2ccc(-c3nc4ccccc4s3)cc21 | -78 | 78* | . | . | 0
COC(=O)N/N=C/c1cc(Cl)cc(Cl)c1OCc1ccc(F)cc1 | -84 | 84* | -6 | . | 0
O=C(N/N=C/c1cc(Cl)ccc1O)C(=O)Nc1ccccc1OC(F)(F)C(F)F | -119 | 119* | . | . | 0
COc1ccc(C)cc1Nc1n[n+](-c2ccccc2)c(-c2ccc(OC)c(OC)c2OC)s1 | -37 | 37 | -10 | -1 | 0
C=CCNC(=S)N/N=C/c1ccc(-c2ccc(Br)cc2)o1 | -82 | 82* | -5 | -11 | -1
COc1ccc(OCc2cc(C(=O)N3CCC(OC)CC3)no2)c2ccccc12 | 7 | -7 | -6 | -5 | 0
N#C/C(=C\c1ccc(N2CCCCC2)o1)C(N)=O | 6 | -6 | -4 | 3 | 0
COCC(=O)Nc1ccc2c(c1)C(=O)N(C)[C@H]1CC[C@H](CC(=O)NC3CCCC3)O[C@@H]1CO2 | . | . | . | 2 | .
COCCN(C(=O)COC(=O)c1cc2ccccc2cc1OC)c1c(N)n(Cc2ccccc2)c(=O)[nH]c1=O | -55 | 55 | -6 | 2 | 0
CN(C)CCOc1ccc(-c2c(-c3ccsc3)sc3ccccc23)cc1 | -40 | 40 | -11 | -1 | 0
CN1CC(=O)N2C(c3cccc([N+](=O)[O-])c3)c3[nH]c4ccccc4c3C[C@H]2C1=O (some centres not stated) | -80 | 80* | -4 | -1 | 0
Cc1ccc(S(=O)(=O)N2CCC(C(=O)NNC(=O)c3ccccc3O)CC2)cc1 | -81 | 81* | -6 | . | 0
NC(=S)NC1CC2CC1C1C=CCC21 (configuration not stated) | -40 | 40 | 12 | 9 | 0
O=C(NC(=S)N1CCN(Cc2ccc3c(c2)OCO3)CC1)c1cccc(Br)c1 | -2 | 2 | -5 | -9 | 0
C[C@@H]1CCCCO[C@H](CN(C)S(=O)(=O)c2ccc(F)cc2)[C@H](C)CN([C@H](C)CO)C(=O)c2cc(NC(=O)C3CCCCC3)ccc2O1 | . | . | . | 7 | .
CO[C@H]1CN(C)C(=O)c2ccc(NS(=O)(=O)c3ccc(-c4ccccc4)cc3)cc2OC[C@H](C)NC[C@@H]1C | . | . | . | -7 | .
Cc1ccc(S(=O)(=O)N(C)C[C@@H]2OCCCC[C@@H](C)Oc3ccc(NC(=O)Nc4ccccc4)cc3C(=O)N([C@@H](C)CO)C[C@@H]2C)cc1 | . | . | . | -7 | .
CCOC(CNC(=O)c1cc2c(=O)n(CC)c3ccccc3c2s1)OCC | -82 | 82* | -4 | 0 | 0
Oc1ccc(Cl)cc1/C=C/c1ccc2cccc(O)c2n1 | -74 | 74* | -4 | 15 | .
N#C[C@@H]1[C@H](c2ccc(-c3cccc(F)c3)cc2)[C@H](CO)N1C(=O)CN1CCOCC1 | . | . | . | 14 | .
Cc1ccc(C)c(-n2c(Cc3cc(=O)[nH]c(=O)[nH]3)nnc2SC(C)C)c1 | 15 | -15 | 39* | -7 | 0

Assay outcomes (PubChem)
